Dynein cargo inh – inhibitors of GR-EGFP nuclear translocation, primary screen, dynein cargo transport inhibitor project, imaging, high-content, 3617.4 mouse cells; 0.47% of 220,000 active; z-score, hits read low; test concentration mostly 20 µM; stimulated with dexamethasone, 1 µM; stronger effect = lower value;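 active = plate z-score of nuclear minus cytoplasmic receptor signal below a set negative limit, without overly bright fluorescence or cell loss, cut at about -3.5 in these data, passing the limit was not always enough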;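 also: z-score of nuclear minus cytoplasmic ring GR-EGFP intensity difference per well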
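medium = tetracycline-free induction medium containing charcoal-stripped FBS | probe or stimulus = dexamethasone, 1.0 µM final | timing = 48 h induction, then 1 h compound, then 30 min agonist, 37 °C | detection = automated 10x imaging of fixed Hoechst-stained cells | read-out basis = nuclear versus cytoplasmic GR-EGFP signal, averaged per well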
XBP1 UPR activ – activators of adaptive XBP1 UPR arm, primary screen, cell-based, CHO-XBP1 luciferase reporter, luminescence, uHTS; activation, % at 20 µM; 0.33% of 330,000 active; AID 463104, 2010; IRE1-XBP1 UPR activation; percent of tunicamycin response, DMSO as zero;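 active = versus positive control, 20 µM dose yields 30% or more activation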;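 also: 100% = tunicamycin at 10 µg/mL and 0% = DMSO only wells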
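Assay system: CHO-XBP1 luciferase reporter cells; Schedule: 6 h treatment, 37 °C; Detection: glow luminescence from Steady-Glo reagent; Benchmarks: high control tunicamycin 10 µg/mL final, low control DMSO vehicle only.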
Mdm2 MdmX PPI – inhibitors of human Mdm2-MdmX association, primary screen, cell-based, luminescence, split luciferase, SaOS-2, uHTS. Protein Mdm4 (Homo sapiens) + E3 ubiquitin-protein ligase Mdm2 (Homo sapiens), …. SaOS-2 split-luciferase Mdm2/MdmX complementation. inhibition, % at 8 µM. 3% of 330,000 active;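 active = inhibition of at least 50% at 8 µM in the primary screen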
CHOP UPR activ – activators of apoptotic CHOP UPR arm, primary screen, cell-based, CHO-CHOP luciferase reporter, luminescence, uHTS. UPR activation; percent of tunicamycin response over DMSO baseline. activation, % at 10 µM. 0.34% of 330,000 active;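 active = at 10 µM dose, activation of 40% or more, normalized to positive control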;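 also: 100% = tunicamycin at 10 µg/mL and 0% = DMSO alone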
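Assay system: CHO cells with stable CHOP pathway luciferase reporter; Buffer or medium: F12 plus 10% serum; Times: 16-18 h cell attachment, then 6 h compound exposure, 37 °C; Signal: luciferase luminescence; Read-out basis: percent activation relative to tunicamycin control; Control set: tunicamycin high control, DMSO low control.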
MDM2 E3 inh – MDM2-luciferase reporter signal enhancers, primary screen, MDM2 E3 ligase inhibitor project, cell-based, luminescence, 1536-well; signal enhancement, % at 5 µM; E3 ubiquitin-protein ligase Mdm2 (Homo sapiens), Q00987; cell-based MDM2 ubiquitination luciferase reporter, 2 h; 0 = plate control, 100 = twice control, blank-subtracted; 0.11% of 210,000 active;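 active = signal enhancement of 30% or more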;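 also: luminescence tracks abundance of the self-degrading MDM2-luciferase fusion protein; higher signal means inhibition of MDM2 E3 ligase activity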
Target sequence (Q00987 whole entry, looked up, the tested form may be a part): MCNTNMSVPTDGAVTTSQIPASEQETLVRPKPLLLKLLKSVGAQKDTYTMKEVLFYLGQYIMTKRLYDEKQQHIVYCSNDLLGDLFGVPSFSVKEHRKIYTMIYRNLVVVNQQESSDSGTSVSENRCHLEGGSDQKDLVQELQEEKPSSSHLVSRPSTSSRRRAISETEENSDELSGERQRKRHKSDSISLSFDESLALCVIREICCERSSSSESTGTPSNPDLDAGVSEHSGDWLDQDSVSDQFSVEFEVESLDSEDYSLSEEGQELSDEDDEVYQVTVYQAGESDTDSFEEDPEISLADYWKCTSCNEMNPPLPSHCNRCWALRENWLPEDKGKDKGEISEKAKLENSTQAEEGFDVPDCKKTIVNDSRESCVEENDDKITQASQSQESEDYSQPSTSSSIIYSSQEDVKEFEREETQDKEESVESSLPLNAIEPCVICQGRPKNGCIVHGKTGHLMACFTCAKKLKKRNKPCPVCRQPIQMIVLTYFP
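Material: Stable MDM2–luciferase fusion reporter cells | Amount: 2000 cells seeded into each well | Dosing: One concentration, 5 µM, with 0.2% DMSO | Incubation: 4 h cell settling then 2 h compound exposure, 37 °C | Measured by: Luciferase luminescence | Read-out basis: % enhancement relative to plate controls after blank subtraction | Benchmarks: Control and blank well means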
Beta2AR agonist – beta2AR agonists driving receptor internalization, primary screen, cell-based, FAP fluorogen, flow cytometry | response, % (concentration not given with the values) | 0.43% of 340,000 active | AID 504454, 2011 | Beta-2 adrenergic receptor (Homo sapiens), P07550 | Am2.2-beta2AR cells;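 active = response above a set limit, near 3 SD of response in nonfluorescent compounds, cut at about 42% in these data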
UPR CHOP confirm – activators of apoptotic CHOP UPR arm, confirmation, cell-based, CHO-CHOP luciferase reporter, single concentration; shares compounds with CHOP UPR activ; CHO-CHOP cells, CHOP-luciferase reporter luminescence; percent of tunicamycin response, DMSO as zero; activation, % at 10 µM; 64% of 1,000 active; in the data active = activation above about 33%;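 also: 0% = DMSO wells and 100% = tunicamycin 10 µg/mL wells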
Active calls of the source: *. Only some compounds are listed: those with a hit (about 3.7% of all), similar ones and a draw of the others.

Screening O=C(OCCc1ccccc1)c1cc(O)c(O)c(O)c1 returned XBP1 UPR activ 12, Mdm2 MdmX PPI -20, CHOP UPR activ 118*, Beta2AR agonist 11 and UPR CHOP confirm 11.
`c1coc(CNc2nc3ccccc3n2CCN2CCOCC2)c1` gave Dynein cargo inh 1.5, XBP1 UPR activ -3, Mdm2 MdmX PPI -6, CHOP UPR activ 5, MDM2 E3 inh -8 and Beta2AR agonist -4.
For Cc1nc2cc(-c3ccc(Cl)cc3)nn2c(C)c1CCC(=O)NC(C)c1ccc2c(c1)OCCO2 (stereo unspecified) the results were Dynein cargo inh -0.25, XBP1 UPR activ -7, Mdm2 MdmX PPI 0, CHOP UPR activ -3 and Beta2AR agonist -32.
`CCOCCSc1n[nH]c(=O)n1CCc1ccccc1` gave XBP1 UPR activ 0, Mdm2 MdmX PPI -6, CHOP UPR activ -1 and Beta2AR agonist 0.
`Cc1cc(NC(=O)NC(C(F)(F)F)C(F)(F)F)no1` gave Dynein cargo inh -0.97, XBP1 UPR activ -2, Mdm2 MdmX PPI 14, CHOP UPR activ 0, MDM2 E3 inh -7 and Beta2AR agonist -1.
Screening CSC(=S)N/N=C(\C)c1ccccc1 returned Dynein cargo inh -0.43, XBP1 UPR activ 2, Mdm2 MdmX PPI 30, CHOP UPR activ 109*, MDM2 E3 inh 23, Beta2AR agonist -2 and UPR CHOP confirm 79*.
For CC(C)N(C(C)C)S(=O)(=O)c1ccc(N2CCc3ccccc3C2)nc1 the results were XBP1 UPR activ 29, Mdm2 MdmX PPI 39, CHOP UPR activ 64*, Beta2AR agonist 5 and UPR CHOP confirm 2.
`Cc1csc(=O)n1CCC(=O)OCC(=O)NNC(=O)c1ccccc1` gave XBP1 UPR activ -2, Mdm2 MdmX PPI 3, CHOP UPR activ 2 and Beta2AR agonist 2.
For O=[N+]([O-])c1cc(O)c2ncccc2c1 the results were Dynein cargo inh -0.012, XBP1 UPR activ 13, Mdm2 MdmX PPI 44, CHOP UPR activ 109*, MDM2 E3 inh -16 and UPR CHOP confirm 88*.
O=C(C=C=Nc1ccccc1)C(=O)N=C=Cc1ccccc1 was read as Dynein cargo inh -0.77, XBP1 UPR activ 1, Mdm2 MdmX PPI 40, CHOP UPR activ 225*, MDM2 E3 inh -11, Beta2AR agonist 37 and UPR CHOP confirm 135*.
For C/C=C/COC(=O)c1[nH]c2c(c1C)C(=O)CC(c1ccc(N(C)C)cc1)C2 (stereo unspecified) the results were Dynein cargo inh -0.34, XBP1 UPR activ 0, Mdm2 MdmX PPI 21, CHOP UPR activ 4, MDM2 E3 inh -13 and Beta2AR agonist -1.
CCOC(=O)N1CCN(C(=O)CSCC(=O)Nc2nc(-c3ccc(OC)cc3)cs2)CC1 was read as Dynein cargo inh 0.29, XBP1 UPR activ 3, Mdm2 MdmX PPI 0, CHOP UPR activ 2, MDM2 E3 inh -21 and Beta2AR agonist -2.
Screening N=C1N(/N=C/c2ccccc2)C(=Nc2ccccc2)C(=S)N1c1ccccc1 returned Dynein cargo inh -0.66, XBP1 UPR activ 4, Mdm2 MdmX PPI -48, CHOP UPR activ 76*, MDM2 E3 inh -9, Beta2AR agonist -4 and UPR CHOP confirm 8.
`O=C(/C=C/Sc1ccccc1)c1ccc(Cl)cc1` gave Dynein cargo inh -2.7, XBP1 UPR activ 29, Mdm2 MdmX PPI 40, CHOP UPR activ 113*, MDM2 E3 inh -26, Beta2AR agonist 11 and UPR CHOP confirm 104*.
O=[N+]([O-])c1cc(Cl)cc(/C=N/NC(=S)Nc2ccc(S(=O)(=O)N3CCOCC3)cc2)c1O was read as Dynein cargo inh -0.77, XBP1 UPR activ 0, Mdm2 MdmX PPI 7, CHOP UPR activ -1, MDM2 E3 inh -16 and Beta2AR agonist 18.
`O=C(/C=C/c1ccc(O)c(O)c1)c1ccc(S(=O)(=O)N2CCCCCC2)cc1` gave Dynein cargo inh -2.2, XBP1 UPR activ 24, Mdm2 MdmX PPI 7, CHOP UPR activ 90*, MDM2 E3 inh 2, Beta2AR agonist 19 and UPR CHOP confirm 23.
Screening CC(C)c1ccc(NC(=O)/C(C#N)=C/c2ccncc2)cc1 returned XBP1 UPR activ 17, Mdm2 MdmX PPI 13, CHOP UPR activ 59*, Beta2AR agonist 20 and UPR CHOP confirm 97*.
Screening CC(=O)N/C(=N\c1nc(C)cc(C)n1)Nc1ccc(Cl)cc1Cl returned XBP1 UPR activ -3, Mdm2 MdmX PPI 9, CHOP UPR activ 49*, Beta2AR agonist -3 and UPR CHOP confirm 0.
Cc1noc2ncnc(Sc3ccc(Br)cc3)c12 was read as Dynein cargo inh -1.4, XBP1 UPR activ -11, Mdm2 MdmX PPI 30, CHOP UPR activ 229*, MDM2 E3 inh -19, Beta2AR agonist 8 and UPR CHOP confirm 124*.
N#C/C(=C/c1ccc(O)c(O)c1)C(=O)NCc1ccc(Cl)cc1 was read as XBP1 UPR activ 12, Mdm2 MdmX PPI 27, CHOP UPR activ 103*, Beta2AR agonist 6 and UPR CHOP confirm 22.
For [O-][n+]1c(/C=C/c2ccccc2)ccc2ccccc21 the results were XBP1 UPR activ 2, Mdm2 MdmX PPI 19, CHOP UPR activ 127*, Beta2AR agonist 24 and UPR CHOP confirm -5.
`CCOc1ccc(Nc2cc(C)nc(-n3nc(C)cc3C)n2)cc1` gave Dynein cargo inh 0.08, XBP1 UPR activ 87*, Mdm2 MdmX PPI 44, CHOP UPR activ 105*, MDM2 E3 inh -9, Beta2AR agonist 21 and UPR CHOP confirm 15.
`CC(C)(C)c1ccc2c(c1)OC(C(=O)N/N=C/c1ccc([N+](=O)[O-])o1)CO2` (stereo unspecified) gave Dynein cargo inh -1.2, XBP1 UPR activ 2, Mdm2 MdmX PPI 19, CHOP UPR activ 81*, MDM2 E3 inh -1, Beta2AR agonist 0 and UPR CHOP confirm 0.

Compound activity: PubChem BioAssay, several laboratories
